RGS4 pot: potentiators or activators of RGS4. AID 463111. B-score at 10 µM. HEK293 M3R/inducible RGS4, carbachol calcium flux Fluo4; stronger effect = lower value. 0.92% of 310,000 active;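 active = B-score of the integrated calcium signal more than 4 SD below the library mean, with starting fluorescence not abnormally high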;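 note: negative B-score means reduced calcium response which marks RGS4 activation or potentiation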
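Also added: carbachol at ECmax as muscarinic agonist stimulus; Assay system: HEK293 cells with stable M3R and inducible RGS4; Timing: overnight RGS4 induction, 30 min dye load 37 °C, 20 min compound RT; Measured by: Fluo4-AM (2 µM) calcium-flux fluorescence, kinetic read.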
MrgX1 ag: human MrgX1 receptor agonism, primary screen. Q96LB2. MrgX1-HEK293 cells, Fluo-4 calcium fluorescence, agonist mode; stronger effect = higher value. B-score at 10 µM. 0.44% of 310,000 active. AID 588627;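 active = calcium response B-score plate-corrected fluorescence ratio at least 3 library SD, with starting fluorescence B-score inside 5 SD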
Target sequence (Q96LB2 whole entry, looked up): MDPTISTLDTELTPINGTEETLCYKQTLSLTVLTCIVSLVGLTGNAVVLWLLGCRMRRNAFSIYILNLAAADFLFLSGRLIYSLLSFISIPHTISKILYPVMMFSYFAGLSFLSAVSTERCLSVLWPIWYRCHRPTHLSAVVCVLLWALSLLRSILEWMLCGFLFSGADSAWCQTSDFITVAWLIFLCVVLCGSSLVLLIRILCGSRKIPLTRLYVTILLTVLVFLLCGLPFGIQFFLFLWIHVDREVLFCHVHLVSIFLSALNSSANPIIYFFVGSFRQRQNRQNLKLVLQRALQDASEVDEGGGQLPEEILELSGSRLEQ
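Test system: HEK293 cells stably expressing human MrgX1 receptor; amount: 15,000 cells per well; doses: compound delivered in addition one of three; times: overnight plating before 1 h dye loading; detection: Fluo-4 NW calcium-flux fluorescence, kinetic read; read-out basis: B-scored fluorescence response ratio; controls: positive and negative controls per plate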
MrgX1 antag: blocks BAM8-22 activation of human MrgX1 receptor; Q96LB2; MRGX1-HEK293 calcium flux, Fluo-4, BAM8-22 antagonism; stronger effect = lower value; B-score at 10 µM; 1.3% of 310,000 active; AID 588676;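 active = calcium-response B-score plate-corrected more than 3 library SD below zero, starting fluorescence within 5 deviations, no agonist response on first addition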;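 note: peak minus trough fluorescence over baseline after final BAM8-22 challenge near maximal dose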
MrgX1 allo act: human MrgX1 positive allosteric modulation, primary screen. Q96LB2. MrgX1-HEK293, Fluo-4 calcium flux, FDSS; stronger effect = higher value. B-score at 10 µM. 0.63% of 310,000 active;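 active = plate-corrected calcium response at least 3 library SD above typical, normal starting fluorescence, not activating the receptor alone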;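 note: compound read alongside a low EC10 to EC30 dose of BAM8-22 agonist; peak minus trough fluorescence over baseline measured at the second addition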
RGS4 block: inhibitors of human RGS4 | P49798 | HEK293 M3R/RGS4 inducible, Fluo-4 calcium flux; stronger effect = higher value; triggered by carbachol at its EC20 | B-score at 10 µM | 0.45% of 310,000 active;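 active = B-score, a plate-corrected calcium signal, over three deviations above library mean, with baseline fluorescence within five deviations of library mean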;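 note: RGS4 expression induced by doxycycline in cells with stable M3 receptor; B-score is computed from the integrated fluorescence ratio over baseline after carbachol; higher B-score means a larger calcium signal and so more RGS4 inhibition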
Target sequence (P49798 whole entry, looked up): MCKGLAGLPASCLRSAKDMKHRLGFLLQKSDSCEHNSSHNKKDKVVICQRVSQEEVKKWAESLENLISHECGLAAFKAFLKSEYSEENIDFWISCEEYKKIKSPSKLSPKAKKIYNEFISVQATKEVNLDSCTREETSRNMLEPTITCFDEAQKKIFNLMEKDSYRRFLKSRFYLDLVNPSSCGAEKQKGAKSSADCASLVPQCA
A number is an active result. Most compounds without a hit are left out; they make up all but 3.5% or so of the library.

`CC(NC1=NCCS1)c1ccccc1` (centres undefined) gave RGS4 pot inactive, MrgX1 ag inactive, MrgX1 antag inactive, MrgX1 allo act inactive and RGS4 block inactive.
For COc1ccccc1CCNCc1cccc(C(F)(F)F)c1 the results were RGS4 pot inactive, MrgX1 ag inactive, MrgX1 antag inactive, MrgX1 allo act inactive and RGS4 block inactive.
Screening CCCCn1c(O)c(C(=O)/C=C/c2c[nH]c3ccccc23)c(=O)[nH]c1=O returned RGS4 pot inactive, MrgX1 ag inactive, MrgX1 antag inactive, MrgX1 allo act inactive and RGS4 block inactive.
Screening C/C=C(\C)C(=O)OC1C(C)=C2C(C1OC(=O)CCCCC)C(C)(OC(C)=O)CC(OC(=O)CCC)C1(O)C2OC(=O)C1(C)O (centres undefined) returned RGS4 pot -8.9, MrgX1 ag 49.3, MrgX1 antag inactive, MrgX1 allo act inactive and RGS4 block inactive.
For COc1ccc(OC)c2c1CCC1NCCOC21 (centres undefined) the results were RGS4 pot inactive, MrgX1 ag inactive, MrgX1 antag inactive, MrgX1 allo act inactive and RGS4 block inactive.
COC(=O)C1=C(N)Oc2c(c(=O)oc3ccccc23)[C@]12C(=O)N(C)c1ccccc12 was read as RGS4 pot inactive, MrgX1 ag inactive, MrgX1 antag inactive, MrgX1 allo act 8.62 and RGS4 block inactive.
Screening CCOC(=O)c1c(-n2c(C)cc(C=C3C(=O)NC(=S)NC3=O)c2C)sc2c1CCCC2 returned RGS4 pot inactive, MrgX1 ag 28, MrgX1 antag inactive, MrgX1 allo act inactive and RGS4 block inactive.
`CCC(CO)(C(=O)OC1C[N+]2(C)CCC1CC2)c1ccccc1` (centres undefined) gave RGS4 pot -8.9, MrgX1 ag inactive, MrgX1 antag inactive, MrgX1 allo act inactive and RGS4 block inactive.
Cc1cccc(NC(=O)C(C)N2CC=C(c3ccccc3)CC2)c1 (centres undefined) was read as RGS4 pot inactive, MrgX1 ag inactive, MrgX1 antag inactive, MrgX1 allo act inactive and RGS4 block inactive.
`CCOc1cccc(=NC2CCCCC2)c2c(C)n(C)c(C)c12` gave RGS4 pot inactive, MrgX1 ag inactive, MrgX1 antag -5.99, MrgX1 allo act inactive and RGS4 block inactive.
Screening NC(Cc1ccccc1)Cc1ccccc1 returned RGS4 pot inactive, MrgX1 ag inactive, MrgX1 antag inactive, MrgX1 allo act inactive and RGS4 block inactive.
For C#C[C@@]1(O)CCC2C3CCC4=C/C(=N/OCC(=O)NC(C(=O)NC(CC(C)C)C(=O)O)C(C)C)CC[C@]4(C)C3CC[C@@]21C (some centres undefined) the results were RGS4 pot inactive, MrgX1 ag inactive, MrgX1 antag inactive, MrgX1 allo act inactive and RGS4 block inactive.
`Cc1c(C)c2ccc(OCC(=O)N3C[C@H]4C[C@@H](C3)c3cccc(=O)n3C4)c(C)c2oc1=O` gave RGS4 pot -8.7, MrgX1 ag inactive, MrgX1 antag inactive, MrgX1 allo act inactive and RGS4 block inactive.
COC(=O)C1C2c3ccccc3OC1(C)N=c1s/c(=C/c3cn(C)nc3C)c(=O)n12 (centres undefined) was read as RGS4 pot inactive, MrgX1 ag inactive, MrgX1 antag inactive, MrgX1 allo act 7.11 and RGS4 block inactive.
For CCN(CC)c1ccc(/C=C2/C(=O)NC(=O)N(CC3CCCO3)C2=O)cc1 (centres undefined) the results were RGS4 pot inactive, MrgX1 ag inactive, MrgX1 antag -4.5, MrgX1 allo act inactive and RGS4 block inactive.
`CCc1ccccc1NC(=O)CNC1CCCCC1` gave RGS4 pot inactive, MrgX1 ag inactive, MrgX1 antag inactive, MrgX1 allo act inactive and RGS4 block inactive.
Screening c1ccc(-c2cc(-c3ccccc3)[n+](-c3ccccc3)c(-c3ccccc3)c2)cc1 returned RGS4 pot -7.8, MrgX1 ag inactive, MrgX1 antag inactive, MrgX1 allo act 15 and RGS4 block inactive.
For Cc1ccc(Cn2cc(C=O)c(-c3ccc(F)cc3)n2)cc1 the results were RGS4 pot inactive, MrgX1 ag inactive, MrgX1 antag inactive, MrgX1 allo act 7.57 and RGS4 block inactive.
For CCN(CC)CCCOC(=O)C(OC(C)C)(c1ccccc1)c1ccccc1 the results were RGS4 pot -11, MrgX1 ag inactive, MrgX1 antag inactive, MrgX1 allo act inactive and RGS4 block inactive.
C=CCN1C(=O)NC(=O)/C(=C/c2ccoc2)C1=O was read as RGS4 pot inactive, MrgX1 ag inactive, MrgX1 antag -6.5, MrgX1 allo act inactive and RGS4 block inactive.
For Cc1ccsc1C(=O)C1CCCN(Cc2sc(N(C)C)nc2Cl)C1 (centres undefined) the results were RGS4 pot inactive, MrgX1 ag inactive, MrgX1 antag inactive, MrgX1 allo act inactive and RGS4 block inactive.
`O=C(NCNC(=O)NC1C(=O)NC(=O)N1CO)NC1C(=O)NC(=O)N1CO` (centres undefined) gave MrgX1 ag inactive, MrgX1 antag inactive and MrgX1 allo act inactive.
Screening CCC1=Nc2cc(C(=O)N3CCC4(CC3)OCCO4)ccc2Sc2ccc(Br)cc21 returned RGS4 pot inactive, MrgX1 ag inactive, MrgX1 antag inactive, MrgX1 allo act inactive and RGS4 block inactive.
`CCOC(=O)C1(CCCc2ccccc2)CCN(C2CCCC2)CC1` gave RGS4 pot -7, MrgX1 ag inactive, MrgX1 antag inactive, MrgX1 allo act inactive and RGS4 block inactive.
`CCn1c(O)c(/C=N/NC(=O)c2ccccc2)c(=O)n(CC)c1=S` gave RGS4 pot inactive, MrgX1 ag 48.6, MrgX1 antag inactive, MrgX1 allo act inactive and RGS4 block inactive.
`O=c1[nH]c(=S)n(C2CC2)c(O)c1C=NCCc1ccccc1` gave RGS4 pot inactive, MrgX1 ag inactive, MrgX1 antag inactive, MrgX1 allo act inactive and RGS4 block inactive.
CC/C(=N\Nc1cccc2ccccc12)c1c(O)[nH]c(=O)[nH]c1=O was read as RGS4 pot inactive, MrgX1 ag inactive, MrgX1 antag inactive, MrgX1 allo act inactive and RGS4 block inactive.
O=C1NC(=O)N(c2ccccc2F)C(=O)/C1=C/c1cn(CC(=O)N2CCOCC2)c2ccccc12 was read as RGS4 pot inactive, MrgX1 ag inactive, MrgX1 antag inactive, MrgX1 allo act inactive and RGS4 block 9.9.
O=C1Nc2ccccc2/C1=C/c1cnc[nH]1 was read as RGS4 pot inactive, MrgX1 ag inactive, MrgX1 antag -6.7, MrgX1 allo act inactive and RGS4 block inactive.
`CCOC(=O)c1c(-n2c(C)cc(/C=C3/C(=O)NC(=O)N(CC)C3=O)c2C)sc2c1CCCC2` gave RGS4 pot inactive, MrgX1 ag inactive, MrgX1 antag inactive, MrgX1 allo act inactive and RGS4 block inactive.
For CCCCCSc1cc(O)c(C(CNC)C(C)C)cc1OC (centres undefined) the results were RGS4 pot inactive, MrgX1 ag inactive, MrgX1 antag inactive, MrgX1 allo act inactive and RGS4 block inactive.
For Cn1c(O)c(/C=C/C=Nc2ccccc2)c(=O)n(C)c1=S the results were RGS4 pot inactive, MrgX1 ag inactive, MrgX1 antag -8.5, MrgX1 allo act inactive and RGS4 block inactive.

Screening results deposited in PubChem by Johns Hopkins Ion Channel Center.
